According to the M2OR odorant receptor database:
Residue numbers refer to the chain shown, from its start.

Key:
Details in all cases: stereoisomer not certain
O52J3 T77A V128I Q141L = system: O52J3 T77A V128I Q141L
Procedure, shortened: (§1)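 Transient luciferase assays in mammalian cell lines were common, though methods varied by source. The values come from published papers and their supplementary material, with extra details from the original authors when needed. Responsive refers to a measured signal the original authors judged statistically different from baseline, and non-responsive (inactive) to the remainder.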

O52K1 A119T A149T = system: T1, O52K1 A119T A149T
T1 sequence (whole entry): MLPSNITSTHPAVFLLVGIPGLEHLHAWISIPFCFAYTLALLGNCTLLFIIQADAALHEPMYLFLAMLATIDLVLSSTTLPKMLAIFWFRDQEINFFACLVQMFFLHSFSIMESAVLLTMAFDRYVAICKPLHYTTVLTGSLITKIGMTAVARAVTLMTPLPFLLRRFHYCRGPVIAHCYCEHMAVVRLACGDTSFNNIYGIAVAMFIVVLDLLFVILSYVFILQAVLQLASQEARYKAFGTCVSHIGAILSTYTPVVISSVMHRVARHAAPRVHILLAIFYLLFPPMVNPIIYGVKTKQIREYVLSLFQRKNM
Procedure, shortened: as §1

O52K1 Q52R = system: T2, O52K1 Q52R
T2 sequence (whole entry): T1 sequence (whole entry) with Q52R, T119A, T149A
Procedure, shortened: as §1

O52L1 = system: T3, O52L1
T3 sequence (whole entry): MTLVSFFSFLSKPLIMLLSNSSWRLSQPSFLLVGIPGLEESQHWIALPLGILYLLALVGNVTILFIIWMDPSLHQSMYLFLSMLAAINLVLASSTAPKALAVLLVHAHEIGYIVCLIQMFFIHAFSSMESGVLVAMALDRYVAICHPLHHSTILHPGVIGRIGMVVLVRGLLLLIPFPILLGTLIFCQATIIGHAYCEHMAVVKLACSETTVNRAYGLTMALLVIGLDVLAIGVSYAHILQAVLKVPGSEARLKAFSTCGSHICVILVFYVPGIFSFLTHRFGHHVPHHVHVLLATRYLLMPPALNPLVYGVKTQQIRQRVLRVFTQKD
Procedure, shortened: as §1

O52M1 S305R = system: T4, O52M1 S305R
T4 sequence (whole entry): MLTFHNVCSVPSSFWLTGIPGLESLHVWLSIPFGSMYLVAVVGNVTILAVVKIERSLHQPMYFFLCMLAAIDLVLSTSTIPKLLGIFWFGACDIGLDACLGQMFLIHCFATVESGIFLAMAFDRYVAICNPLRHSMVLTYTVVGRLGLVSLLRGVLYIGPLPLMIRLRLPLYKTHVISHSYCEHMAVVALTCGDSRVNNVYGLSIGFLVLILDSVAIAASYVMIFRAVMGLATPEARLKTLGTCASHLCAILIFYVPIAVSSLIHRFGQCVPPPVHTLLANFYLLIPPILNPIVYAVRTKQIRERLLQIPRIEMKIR
Procedure, shortened: as §1

O52N1 R167C F247I = system: T5, O52N1 R167C F247I
T5 sequence (whole entry): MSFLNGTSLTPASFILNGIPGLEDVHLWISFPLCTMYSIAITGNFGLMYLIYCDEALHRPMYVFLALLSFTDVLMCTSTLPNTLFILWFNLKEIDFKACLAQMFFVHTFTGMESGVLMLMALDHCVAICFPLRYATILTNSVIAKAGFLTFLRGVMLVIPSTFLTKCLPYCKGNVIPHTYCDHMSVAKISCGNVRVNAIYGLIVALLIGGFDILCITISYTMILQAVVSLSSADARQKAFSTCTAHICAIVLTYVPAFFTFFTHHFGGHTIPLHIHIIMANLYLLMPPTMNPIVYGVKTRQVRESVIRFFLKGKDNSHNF
Procedure, shortened: as §1

O52N2 S249A H264R = system: T6, O52N2 S249A H264R
T6 sequence (whole entry): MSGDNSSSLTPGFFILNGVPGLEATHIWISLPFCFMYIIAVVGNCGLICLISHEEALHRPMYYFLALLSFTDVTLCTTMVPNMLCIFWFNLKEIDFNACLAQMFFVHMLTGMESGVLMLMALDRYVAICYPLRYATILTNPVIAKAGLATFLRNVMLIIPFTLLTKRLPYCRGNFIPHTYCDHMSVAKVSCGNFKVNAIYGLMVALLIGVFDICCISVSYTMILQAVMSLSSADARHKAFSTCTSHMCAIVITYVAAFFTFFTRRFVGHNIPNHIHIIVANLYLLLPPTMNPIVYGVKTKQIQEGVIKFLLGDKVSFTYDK
Procedure, shortened: as §1

O52W1 H239R L254Q = system: T7, O52W1 H239R L254Q
T7 sequence (whole entry): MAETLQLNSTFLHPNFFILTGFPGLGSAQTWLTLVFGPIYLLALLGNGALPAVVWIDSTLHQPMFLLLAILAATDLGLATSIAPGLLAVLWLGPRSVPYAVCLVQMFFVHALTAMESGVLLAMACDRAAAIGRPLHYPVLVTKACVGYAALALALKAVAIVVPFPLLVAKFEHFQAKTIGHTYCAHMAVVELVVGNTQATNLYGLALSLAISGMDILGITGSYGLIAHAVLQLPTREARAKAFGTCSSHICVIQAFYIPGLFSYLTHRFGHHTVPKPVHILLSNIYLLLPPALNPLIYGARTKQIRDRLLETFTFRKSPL
Procedure, shortened: as §1

O56A3 = system: T8, O56A3
T8 sequence (whole entry): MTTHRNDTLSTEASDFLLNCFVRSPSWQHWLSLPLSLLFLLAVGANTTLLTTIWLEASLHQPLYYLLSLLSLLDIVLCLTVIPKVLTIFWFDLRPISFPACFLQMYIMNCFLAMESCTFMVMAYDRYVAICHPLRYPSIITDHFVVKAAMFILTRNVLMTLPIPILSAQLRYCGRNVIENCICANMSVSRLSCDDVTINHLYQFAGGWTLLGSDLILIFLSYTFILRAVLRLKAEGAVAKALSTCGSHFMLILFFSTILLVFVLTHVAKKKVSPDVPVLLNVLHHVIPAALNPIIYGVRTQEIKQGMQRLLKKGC
Procedure, shortened: as §1

O56A4 I247A = system: T9, O56A4 I247A
T9 sequence (whole entry): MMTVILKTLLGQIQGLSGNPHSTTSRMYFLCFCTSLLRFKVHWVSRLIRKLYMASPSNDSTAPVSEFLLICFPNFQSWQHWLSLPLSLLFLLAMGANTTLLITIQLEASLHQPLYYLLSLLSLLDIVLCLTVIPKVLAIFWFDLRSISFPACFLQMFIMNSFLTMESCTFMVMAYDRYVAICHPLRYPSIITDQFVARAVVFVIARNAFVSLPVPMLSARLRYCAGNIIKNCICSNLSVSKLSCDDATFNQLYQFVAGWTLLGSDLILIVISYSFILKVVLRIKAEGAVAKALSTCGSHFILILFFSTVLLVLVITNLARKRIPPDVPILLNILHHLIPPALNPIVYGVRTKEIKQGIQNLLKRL
Procedure, shortened: as §1

Measured: odorant receptor agonist call;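 note: active if original authors judged signal statistically different from baseline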

CC1=C(O)C(=O)C(C)O1 (centres undefined)
inactive: all assays above

CC1=NC(C)C(C)S1 (centres undefined)
inactive: all assays above

CCCCCCC=CCCC=O
not listed: O52L1
inactive: all other assays above

CCC1OC(C)=C(O)C1=O (centres undefined)
inactive: all assays above

CC1=C(O)C(=O)OC1C (centres undefined)
inactive: all assays above

CCCC(S)CCOC(C)=O (centres undefined)
inactive: all assays above

CCC1OC(=O)C(O)=C1C (centres undefined)
inactive: all assays above

Cc1cnc(C)c(C)n1
inactive: all assays above
